Results taken from ChEMBL document CHEMBL2157880, “Synthesis, antimycobacterial and antibacterial activity of ciprofloxacin derivatives containing a N-substituted benzyl moiety” (2012).
Values after ≈ are worked out from the molar mass of the structure shown.

tested on: Escherichia coli; experiment: Antibacterial activity against Escherichia coli 10-1 after 18 to 24 hrs by NCCLS method; assay type: functional
Procedure, shortened: (§1)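 Standard NCCLS (M100-S11) MIC testing against Gram-positive and Gram-negative strains. Plates were incubated at 35 °C for 18–24 h. The MIC was read as the lowest concentration giving complete inhibition of visible bacterial growth.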

**Q.** With `COc1ccc(CN2CCN(c3cc4c(cc3F)c(=O)c(C(=O)O)cn4C3CC3)CC2)c(OC)c1OC` as the compound, how does the MIC read?
**A.** > 128 µg/mL

tested on: Staphylococcus epidermidis; experiment: Antibacterial activity against methicillin-sensitive Staphylococcus epidermidis 10-11 after 18 to 24 hrs by NCCLS method; assay type: functional; procedure, shortened: as §1

**Q.** `COc1ccc(CN2CCN(c3cc4c(cc3F)c(=O)c(C(=O)O)cn4C3CC3)CC2)c(OC)c1OC` was tested. Which MIC did it give?
**A.** 0.25 µg/mL (≈ 0.489 µM)

tested on: Escherichia coli; experiment: Antibacterial activity against extended spectrum beta-lactamases producing Escherichia coli 10-2 after 18 to 24 hrs by NCCLS method; assay type: functional; procedure, shortened: as §1

**Q.** With `COc1ccc(CN2CCN(c3cc4c(cc3F)c(=O)c(C(=O)O)cn4C3CC3)CC2)c(OC)c1OC` as the compound, how does the MIC read?
**A.** > 128 µg/mL

tested on: Enterococcus faecalis; experiment: Antibacterial activity against Enterococcus faecalis 10-5 after 18 to 24 hrs by NCCLS method; assay type: functional; procedure, shortened: as §1

**Q.** For `COc1ccc(CN2CCN(c3cc4c(cc3F)c(=O)c(C(=O)O)cn4C3CC3)CC2)c(OC)c1OC`, which MIC is on record?
**A.** 16 µg/mL (≈ 31.3 µM)

tested on: Staphylococcus aureus; experiment: Antibacterial activity against Staphylococcus aureus ATCC 2592 after 18 to 24 hrs by NCCLS method; assay type: functional; procedure, shortened: as §1

**Q.** `COc1ccc(CN2CCN(c3cc4c(cc3F)c(=O)c(C(=O)O)cn4C3CC3)CC2)c(OC)c1OC` was tested. Which MIC did it give?
**A.** 0.5 µg/mL (≈ 0.977 µM)

tested on: Pseudomonas aeruginosa; experiment: Antibacterial activity against Pseudomonas aeruginosa 10-20 after 18 to 24 hrs by NCCLS method; assay type: functional; procedure, shortened: as §1

**Q.** Which MIC does the source give for `COc1ccc(CN2CCN(c3cc4c(cc3F)c(=O)c(C(=O)O)cn4C3CC3)CC2)c(OC)c1OC` here?
**A.** 32 µg/mL (≈ 62.6 µM)

tested on: Staphylococcus aureus; experiment: Antibacterial activity against methicillin-sensitive Staphylococcus aureus 10-14 after 18 to 24 hrs by NCCLS method; assay type: functional; procedure, shortened: as §1

**Q.** With `COc1ccc(CN2CCN(c3cc4c(cc3F)c(=O)c(C(=O)O)cn4C3CC3)CC2)c(OC)c1OC` as the compound, how does the MIC read?
**A.** 0.125 µg/mL (≈ 0.244 µM)

tested on: Klebsiella pneumoniae; experiment: Antibacterial activity against Klebsiella pneumoniae 10-2 after 18 to 24 hrs by NCCLS method; assay type: functional; procedure, shortened: as §1

**Q.** For `COc1ccc(CN2CCN(c3cc4c(cc3F)c(=O)c(C(=O)O)cn4C3CC3)CC2)c(OC)c1OC`, which MIC is on record?
**A.** > 128 µg/mL

tested on: Enterococcus faecalis; experiment: Antibacterial activity against Enterococcus faecalis 10-6 after 18 to 24 hrs by NCCLS method; assay type: functional; procedure, shortened: as §1

**Q.** How did the MIC turn out when `COc1ccc(CN2CCN(c3cc4c(cc3F)c(=O)c(C(=O)O)cn4C3CC3)CC2)c(OC)c1OC` was run?
**A.** > 128 µg/mL

tested on: Pseudomonas aeruginosa; experiment: Antibacterial activity against Pseudomonas aeruginosa 10-12 after 18 to 24 hrs by NCCLS method; assay type: functional; procedure, shortened: as §1

**Q.** How did the MIC turn out when `COc1ccc(CN2CCN(c3cc4c(cc3F)c(=O)c(C(=O)O)cn4C3CC3)CC2)c(OC)c1OC` was run?
**A.** 64 µg/mL (≈ 125 µM)

tested on: Klebsiella pneumoniae; experiment: Antibacterial activity against Klebsiella pneumoniae 10-4 after 18 to 24 hrs by NCCLS method; assay type: functional; procedure, shortened: as §1

**Q.** How did the MIC turn out when `COc1ccc(CN2CCN(c3cc4c(cc3F)c(=O)c(C(=O)O)cn4C3CC3)CC2)c(OC)c1OC` was run?
**A.** > 128 µg/mL

tested on: Staphylococcus epidermidis; experiment: Antibacterial activity against methicillin-resistant Staphylococcus epidermidis 10-10 after 18 to 24 hrs by NCCLS method; assay type: functional
Procedure, shortened: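 Incubated at 35 °C for 18–24 h under NCCLS (M100-S11) standards. MIC was read as the lowest concentration giving complete inhibition of visible bacterial growth.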

**Q.** `COc1ccc(CN2CCN(c3cc4c(cc3F)c(=O)c(C(=O)O)cn4C3CC3)CC2)c(OC)c1OC` was tested. Which MIC did it give?
**A.** 64 µg/mL (≈ 125 µM)

tested on: Escherichia coli; experiment: Antibacterial activity against Escherichia coli ATCC 25922 after 18 to 24 hrs by NCCLS method; assay type: functional; procedure, shortened: as §1

**Q.** Which MIC does the source give for `COc1ccc(CN2CCN(c3cc4c(cc3F)c(=O)c(C(=O)O)cn4C3CC3)CC2)c(OC)c1OC` here?
**A.** 0.5 µg/mL (≈ 0.977 µM)

tested on: Escherichia coli; experiment: Antibacterial activity against extended spectrum beta-lactamases producing Escherichia coli 10-4 after 18 to 24 hrs by NCCLS method; assay type: functional; procedure, shortened: as §1

**Q.** With `COc1ccc(CN2CCN(c3cc4c(cc3F)c(=O)c(C(=O)O)cn4C3CC3)CC2)c(OC)c1OC` as the compound, how does the MIC read?
**A.** 64 µg/mL (≈ 125 µM)

tested on: Escherichia coli; experiment: Antibacterial activity against Escherichia coli 10-2 after 18 to 24 hrs by NCCLS method; assay type: functional; procedure, shortened: as §1

**Q.** With `COc1ccc(CN2CCN(c3cc4c(cc3F)c(=O)c(C(=O)O)cn4C3CC3)CC2)c(OC)c1OC` as the compound, how does the MIC read?
**A.** 16 µg/mL (≈ 31.3 µM)

tested on: Staphylococcus aureus; experiment: Antibacterial activity against methicillin-sensitive Staphylococcus aureus 10-13 after 18 to 24 hrs by NCCLS method; assay type: functional; procedure, shortened: as §1

**Q.** Which MIC does the source give for `COc1ccc(CN2CCN(c3cc4c(cc3F)c(=O)c(C(=O)O)cn4C3CC3)CC2)c(OC)c1OC` here?
**A.** 0.25 µg/mL (≈ 0.489 µM)

tested on: Klebsiella pneumoniae; experiment: Antibacterial activity against extended spectrum beta-lactamases producing Klebsiella pneumoniae 10-3 after 18 to 24 hrs by NCCLS method; assay type: functional; procedure, shortened: as §1

**Q.** Which MIC does the source give for `COc1ccc(CN2CCN(c3cc4c(cc3F)c(=O)c(C(=O)O)cn4C3CC3)CC2)c(OC)c1OC` here?
**A.** > 128 µg/mL

tested on: Staphylococcus aureus; experiment: Antibacterial activity against methicillin-sensitive Staphylococcus aureus 10-11 after 18 to 24 hrs by NCCLS method; assay type: functional; procedure, shortened: as §1

**Q.** For `COc1ccc(CN2CCN(c3cc4c(cc3F)c(=O)c(C(=O)O)cn4C3CC3)CC2)c(OC)c1OC`, which MIC is on record?
**A.** 0.125 µg/mL (≈ 0.244 µM)

tested on: Pseudomonas aeruginosa; experiment: Antibacterial activity against Pseudomonas aeruginosa 10-5 after 18 to 24 hrs by NCCLS method; assay type: functional; procedure, shortened: as §1

**Q.** `COc1ccc(CN2CCN(c3cc4c(cc3F)c(=O)c(C(=O)O)cn4C3CC3)CC2)c(OC)c1OC` was tested. Which MIC did it give?
**A.** 32 µg/mL (≈ 62.6 µM)
